Experimental data: ChEMBL document CHEMBL6096643 (Bioorg Med Chem, 2024)
pEC50, pIC50: −log10 of the molar value. Calls of active or inactive are those of the source. No cut-off for these calls is given here.

Experiments:
[1] = target: T1, Tubulin (Homo sapiens) (UniProt P68371+Q9H4B7+P0DPH7+P68366+Q13509+Q71U36+P04350+Q3ZCM7+P07437+P68363+Q9BQE3+Q6PEY2+Q13885+Q9BVA1+Q9BUF5); assay: Inhibition of [3H]colchicine binding to tubulin (unknown origin) at 5 uM relative to control; assay type: protein-complex assay
In short: (§1)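 Tubulin at 1.0 μM (0.1 mg/mL), [3H]colchicine at 5.0 μM, compounds at 5 or 50 μM. Bound colchicine measured by DEAE-cellulose filter method; triplicate experiments.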

[2] = target: T1, Tubulin (Homo sapiens); assay: Inhibition of [3H]colchicine binding to tubulin (unknown origin) at 50 uM relative to control; assay type: protein-complex assay; in short: as §1
[3] = Inhibition of bovine brain tubulin polymerization preincubated for 15 mins followed by GTP addition and measured after 20 mins; parameters: species or system Bos taurus
[4] = Cytotoxicity against human HPDE cells measured after 48 hrs by CellTiter 96 Aqueous One Solution Cell Proliferation Assay; assay type: toxicity, cell-based
[5] = Disruption of microtubule network in rat A10 cells incubated for 18 hrs by fluorescence microscopic analysis; assay type: cell-based
In short: (§2)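 A-10 cells on glass coverslips exposed to a range of compound concentrations for 18 h. Cells fixed, microtubules stained with β-tubulin antibody, nuclei with DAPI, then viewed by fluorescence microscopy. Microtubule loss estimated visually, EC50 taken from dose-response curves, two independent experiments.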

[6] = system: MCF7; assay: Antiproliferative activity against human MCF7 cells assessed as cell growth inhibition measured after 48 hrs by sulforhodamine B assay; assay type: functional, cell-based; details: MCF7, 48 h
In short: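 MCF-7 cells grown 24 h without drug, then 48 h with varying compound concentrations. Total cell protein measured by sulforhodamine B assay; IC50 for growth inhibition derived.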

[7] = system: HCT-116; assay: Cytotoxicity against human HCT-116 cells measured after 48 hrs by CellTiter 96 Aqueous One Solution Cell Proliferation Assay; assay type: functional, cell-based; details: HCT-116, 48 h
[8] = system: A10; assay: Disruption of microtubule network in rat A10 cells at 15 uM incubated for 18 hrs by fluorescence microscopic analysis; assay type: cell-based; in short: as §2
[9] = system: MIA PaCa-2; assay: Cytotoxicity against human MIA PaCa-2 cells at 1.562 to 100 uM measured after 48 hrs by CellTiter 96 Aqueous One Solution Cell Proliferation Assay; assay type: functional, cell-based; details: dose 1.562-100 µM
[10] = system: A10; assay: Disruption of microtubule network in rat A10 cells at 20 uM incubated for 18 hrs by fluorescence microscopic analysis; assay type: cell-based; in short: as §2
[11] = system: A10; assay: Disruption of microtubule network in rat A10 cells at 2.5 uM incubated for 18 hrs by fluorescence microscopic analysis; assay type: cell-based
In short: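 Rat A-10 cells grown on glass coverslips, exposed 18 h to a range of compound concentrations (single-concentration image at 2.5 μM), then fixed. Microtubules stained by indirect immunofluorescence with β-tubulin antibody, nuclei with 4,6-diamidino-2-phenylindole. Interphase microtubule loss scored visually by fluorescence microscopy against vehicle control.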

| Structure (SMILES) | inhibition [1] | inhibition [2] | pIC50 [3] | IC50 at 48 h [4] [µM] | pEC50 [5] | pIC50 [6] | pIC50 [7] | Activity [8] | Activity [9] | Activity [10] | Activity [11] |
| --- | --- | --- | --- | --- | --- | --- | --- | --- | --- | --- | --- |
| COc1ccc(C(=O)c2cc(OC)c(OC)c(OC)c2)cc1O [PHENSTATIN] | 86% | inactive | 6.00 | > 50 |  |  |  |  |  |  |  |
| COc1ccc(/C=C\c2cc(OC)c(OC)c(OC)c2)cc1O [COMBRETASTATIN A4] |  |  |  | > 50 | > 7.60 |  |  |  |  |  |  |
| COc1ccc(/C=C\c2cc(OC)c(OC)c(OC)c2)cc1B(O)O |  | 99% | 5.82 | > 50 | 7.24 |  |  |  |  |  |  |
| COc1cc(/C=C\c2cnc(OC)c(B(O)O)c2)cc(OC)c1OC | inactive | inactive | 4.52 | > 50 | 5.05 | 6.41 | > 5.30 | Active |  |  |  |
| COc1cc(/C=C\c2ccccc2B(O)O)cc(OC)c1OC | inactive | inactive | < 4.40 | > 50 | 4.29 | < 5.60 | > 5.30 |  | Active; Compound Showed Less Toxicity Than Hct-116 Cells |  |  |
| COc1cc(/C=C\c2cccc(B(O)O)c2)cc(OC)c1OC | inactive | inactive | 4.57 | > 50 | 5.05 | 6.07 | > 5.30 |  |  |  |  |
| COc1cc(/C=C\c2ccc(B(O)O)cc2)cc(OC)c1OC | 6.4% | 77% | 5.00 | > 50 | 5.40 | 6.32 | > 5.30 |  |  | Active |  |
| COc1cc(C(=O)c2cnc(OC)c(B(O)O)c2)cc(OC)c1OC | inactive | inactive | < 4.40 | > 50 | < 4.30 | < 5.60 |  |  |  |  |  |
| COc1ccc(C(=O)c2cc(OC)c(OC)c(OC)c2)cc1B(O)O | 21% | 59% | 4.92 | > 50 | 5.30 | 6.52 |  |  | Active; Compound Showed Less Toxicity Than Hct-116 Cells |  | Active |
